Reference: ChEMBL document CHEMBL3425411, “Synthesis of β-Carboline-Based N-Heterocyclic Carbenes and Their Antiproliferative and Antimetastatic Activities against Human Breast Cancer Cells” (J Med Chem, 2015)
Activity calls are given as the source filed them. The rule behind the calls is not given here.

Assays:
[1] = tested on: MDA-MB-231; test: Antiinvasive activity against human MDA-MB-231 cells at 1 uM after 48 hrs by transwell assay; format: functional, cell-based
Outline: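 Matrigel (growth factor reduced, diluted in serum-free medium) coated on 8 μm pore polycarbonate transwell membranes, set 2 h at 37 °C. 30 000 cells/well seeded in RPMI-1640 with 1% FBS plus compound; lower chamber had 10% FBS as chemoattractant. After 48 h, non-invaded cells were swabbed off and invaded cells were methanol-fixed and stained with 0.1% crystal violet. At least 10 random fields were counted and expressed versus control.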

[2] = tested on: MDA-MB-231; test: Downregulation of Bcl-2 expression in human MDA-MB-231 cells at 5 to 7.5 uM after 24 hrs by Western blot analysis; format: functional, cell-based
Outline: (§1)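 Cells were treated for 24 h. Lysates were made in RIPA buffer, and 40 μg protein was resolved on 10–15% SDS-PAGE and transferred to PVDF. Membranes were blocked with 5% milk and probed overnight at 4 °C with primary antibodies, then HRP secondaries. Detection was by ECL with β-actin as loading control. Blots represent three independent experiments.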

[3] = molecular target: c-Jun N-terminal kinase, JNK (Homo sapiens) (UniProt P45983+P53779+P45984); test: Inhibition of SAPK/JNK phosphorylation in human MDA-MB-231 cells at 5 to 7.5 uM after 24 hrs by Western blot analysis; format: cell-based
Outline: (§2)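 MDA-MB-231 cells treated 24 h, then lysed in RIPA buffer. 40 μg protein run on 10–15% SDS–PAGE and transferred to PVDF. Blocked in 5% milk, probed overnight at 4 °C with primary antibodies (phospho- and total ERK1/2, JNK, p38, cleaved caspase-3), then HRP secondary. ECL detection with β-actin as loading control. Blots representative of three experiments.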

[4] = tested on: MDA-MB-231; test: Induction of apoptosis in human MDA-MB-231 cells assessed as PARP cleavage at 5 to 7.5 uM after 24 hrs by Western blot analysis; format: functional, cell-based; outline: as §1
[5] = molecular target: T1, Albumin (Homo sapiens, UniProt P02768); test: Binding affinity to human serum albumin at 293 K at pH 7.4 by fluorescence spectra analysis; format: ADME; settings: isolated protein
Outline: (§3)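 Steady-state Trp fluorescence quenching of HSA (10 μM, 0.05 M phosphate pH 7.4, excitation 295 nm) by increasing compound was run at each of three temperatures. F₀/F was fitted to the Stern–Volmer equation for KSV. Binding constant Kb and n came from the modified equation log[(F₀−F)/F] = log Kb + n log[Q].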

[6] = molecular target: T1, Albumin; test: Binding affinity to human serum albumin at 303 K at pH 7.4 by fluorescence spectra analysis; format: ADME; settings: isolated protein; outline: as §3
[7] = molecular target: 72 kDa type IV collagenase (Homo sapiens) (UniProt P08253); test: Inhibition of MMP-2 in human MDA-MB-231 cells at 1 to 5 uM after 24 hrs by gelatin zymographic method; format: cell-based
Outline: (§4)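 MDA-MB-231 cells, 1 × 10⁵ per well, treated 24 h with 0, 1, 2.5, 5 or 7.5 μM. Conditioned medium centrifuged and equal protein loaded on 8% SDS–PAGE containing 0.1% gelatin, run at 80 V. Triton X-100 washes, then developed 20 h at 37 °C in Tris-HCl pH 7.5 with NaCl, CaCl₂ and ZnCl₂. Coomassie stain, then destain.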

[8] = tested on: MDA-MB-231; test: Downregulation of cyclin B expression in human MDA-MB-231 cells at 5 to 7.5 uM after 24 hrs by Western blot analysis; format: functional, cell-based; outline: as §1
[9] = molecular target: T1, Albumin; test: Binding affinity to human serum albumin assessed as change in secondary structure up to 40 uM at pH 7.4 by circular dichroism spectra analysis; format: ADME; settings: isolated protein
[10] = tested on: MDA-MB-231; test: Antimigratory activity against human MDA-MB-231 cells at 2.5 to 5 uM after 12 to 24 hrs by wound healing assay; format: functional, cell-based
Outline: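 2 × 10⁵ cells were plated in six-well plates and scratched with a 200 μL tip. Debris was removed, then cells were treated (0, 1, 2.5, 5, 7.5 μM; or 0–5 μM). The wound was photographed at 0, 12 and 24 h under 100× phase contrast. Area was measured as percent wound closure versus control. Three independent experiments, mean ± SEM.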

[11] = tested on: MDA-MB-231; test: Downregulation of CDK1 expression in human MDA-MB-231 cells at 5 to 7.5 uM after 24 hrs by Western blot analysis; format: functional, cell-based; outline: as §1
[12] = tested on: MDA-MB-231; test: Downregulation of CDC25C expression in human MDA-MB-231 cells at 5 to 7.5 uM after 24 hrs by Western blot analysis; format: functional, cell-based; outline: as §1
[13] = molecular target: T1, Albumin; test: Binding affinity to human serum albumin at 283 K at pH 7.4 by fluorescence spectra analysis; format: ADME; settings: isolated protein; outline: as §3
[14] = tested on: MDA-MB-231; test: Downregulation of Bcl-XL expression in human MDA-MB-231 cells at 5 to 7.5 uM after 24 hrs by Western blot analysis; format: functional, cell-based; outline: as §1
[15] = molecular target: Mitogen-activated protein kinase; ERK1/ERK2 (Homo sapiens) (UniProt P27361+P28482); test: Inhibition of ERK1/2 phosphorylation in human MDA-MB-231 cells at 5 to 7.5 uM after 24 hrs by Western blot analysis; format: cell-based; outline: as §2
[16] = molecular target: Matrix metalloproteinase-9 (Homo sapiens) (UniProt P14780); test: Inhibition of MMP-9 in human MDA-MB-231 cells at 1 to 5 uM after 24 hrs by gelatin zymographic method; format: cell-based; outline: as §4
[17] = molecular target: MAP kinase p38 (Homo sapiens) (UniProt O15264+Q15759+Q16539+P53778); test: Induction of p38 MAPK phosphorylation in human MDA-MB-231 cells at 5 to 7.5 uM after 24 hrs by Western blot analysis; format: cell-based; outline: as §2
[18] = tested on: MDA-MB-231; test: Upregulation of cleaved caspase-3 expression in human MDA-MB-231 cells at 5 to 7.5 uM after 24 hrs by Western blot analysis; format: functional, cell-based; outline: as §2
[19] = molecular target: T1, Albumin; test: Binding affinity to human serum albumin at 2 to 50 uM at pH 7.4 by fluorescence spectra analysis; format: ADME; settings: isolated protein, pH 7.4, 50 µM
Outline: (§5)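 Fatty-acid-free HSA (10 μM) in 0.05 M phosphate buffer pH 7.4 was titrated with compound from 0 to 50 μM. Trp emission was excited at 295 nm and quenching was monitored. Data were fitted to the Stern–Volmer equation and a modified log[(F₀−F)/F] versus log[Q] plot, giving Kb and n from intercept and slope.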

[20] = molecular target: T1, Albumin; test: Binding affinity to human serum albumin at 2 to 50 uM at pH 7.4 by spectroscopic analysis; format: ADME; settings: isolated protein, pH 7.4, 50 µM; outline: as §5
[21] = tested on: MDA-MB-231; test: Downregulation of survivin expression in human MDA-MB-231 cells at 5 to 7.5 uM after 24 hrs by Western blot analysis; format: functional, cell-based; outline: as §1

T1 sequence (P02768 whole entry): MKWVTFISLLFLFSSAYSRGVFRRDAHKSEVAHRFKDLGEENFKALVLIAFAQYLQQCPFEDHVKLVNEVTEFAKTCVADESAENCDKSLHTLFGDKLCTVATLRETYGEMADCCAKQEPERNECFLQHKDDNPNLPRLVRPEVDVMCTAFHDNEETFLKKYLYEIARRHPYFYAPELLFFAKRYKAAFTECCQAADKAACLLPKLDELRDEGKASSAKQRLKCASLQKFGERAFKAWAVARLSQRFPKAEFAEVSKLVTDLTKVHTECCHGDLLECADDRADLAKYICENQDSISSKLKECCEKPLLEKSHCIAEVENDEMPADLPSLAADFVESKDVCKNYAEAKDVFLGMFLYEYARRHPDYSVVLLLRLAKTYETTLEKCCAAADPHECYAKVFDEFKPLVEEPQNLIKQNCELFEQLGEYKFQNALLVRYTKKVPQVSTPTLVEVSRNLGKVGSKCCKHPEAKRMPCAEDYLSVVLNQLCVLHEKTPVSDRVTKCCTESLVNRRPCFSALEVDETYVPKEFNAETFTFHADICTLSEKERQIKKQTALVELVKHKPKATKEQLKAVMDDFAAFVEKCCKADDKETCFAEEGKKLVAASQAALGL
Chain of Mitogen-activated protein kinase; ERK1/ERK2 (Homo sapiens) (P27361 whole entry, looked up): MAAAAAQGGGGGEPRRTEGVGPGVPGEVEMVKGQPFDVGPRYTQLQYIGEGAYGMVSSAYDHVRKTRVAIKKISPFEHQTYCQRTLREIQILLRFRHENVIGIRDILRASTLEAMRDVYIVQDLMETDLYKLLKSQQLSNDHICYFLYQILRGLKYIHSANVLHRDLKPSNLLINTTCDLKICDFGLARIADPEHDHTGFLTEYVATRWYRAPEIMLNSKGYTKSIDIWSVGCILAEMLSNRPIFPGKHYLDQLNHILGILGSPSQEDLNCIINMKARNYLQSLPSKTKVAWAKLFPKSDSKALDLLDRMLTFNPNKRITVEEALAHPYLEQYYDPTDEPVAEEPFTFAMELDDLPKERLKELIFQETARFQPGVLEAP
Chain of Mitogen-activated protein kinase; ERK1/ERK2 (Homo sapiens) (P28482 whole entry, looked up): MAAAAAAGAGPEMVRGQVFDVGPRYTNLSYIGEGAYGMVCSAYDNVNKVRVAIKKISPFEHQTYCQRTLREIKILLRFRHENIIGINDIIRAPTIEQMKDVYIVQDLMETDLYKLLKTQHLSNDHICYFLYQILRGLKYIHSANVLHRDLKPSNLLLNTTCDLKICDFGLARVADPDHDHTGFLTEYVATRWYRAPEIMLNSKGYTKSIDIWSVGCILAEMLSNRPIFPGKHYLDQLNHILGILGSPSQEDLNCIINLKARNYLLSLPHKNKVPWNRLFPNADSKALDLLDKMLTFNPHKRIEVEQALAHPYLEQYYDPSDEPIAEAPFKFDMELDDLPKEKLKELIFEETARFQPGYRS
Chain of 72 kDa type IV collagenase (Homo sapiens) (P08253 110-660 limits assumed): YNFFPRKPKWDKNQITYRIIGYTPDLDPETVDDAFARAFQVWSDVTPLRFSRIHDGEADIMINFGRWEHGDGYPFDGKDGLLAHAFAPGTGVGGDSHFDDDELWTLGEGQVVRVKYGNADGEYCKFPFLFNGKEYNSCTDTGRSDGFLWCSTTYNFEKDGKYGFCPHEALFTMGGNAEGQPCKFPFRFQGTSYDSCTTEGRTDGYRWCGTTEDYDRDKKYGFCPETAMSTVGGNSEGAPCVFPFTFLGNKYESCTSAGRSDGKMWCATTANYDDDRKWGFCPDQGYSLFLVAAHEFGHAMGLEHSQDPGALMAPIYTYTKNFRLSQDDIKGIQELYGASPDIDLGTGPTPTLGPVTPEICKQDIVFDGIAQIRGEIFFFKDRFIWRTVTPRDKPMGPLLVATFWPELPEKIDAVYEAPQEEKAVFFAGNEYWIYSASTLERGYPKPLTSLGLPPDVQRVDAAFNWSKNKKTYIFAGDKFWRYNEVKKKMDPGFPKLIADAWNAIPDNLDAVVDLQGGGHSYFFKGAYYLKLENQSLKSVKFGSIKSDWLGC
Chain of Matrix metalloproteinase-9 (Homo sapiens) (P14780 whole entry): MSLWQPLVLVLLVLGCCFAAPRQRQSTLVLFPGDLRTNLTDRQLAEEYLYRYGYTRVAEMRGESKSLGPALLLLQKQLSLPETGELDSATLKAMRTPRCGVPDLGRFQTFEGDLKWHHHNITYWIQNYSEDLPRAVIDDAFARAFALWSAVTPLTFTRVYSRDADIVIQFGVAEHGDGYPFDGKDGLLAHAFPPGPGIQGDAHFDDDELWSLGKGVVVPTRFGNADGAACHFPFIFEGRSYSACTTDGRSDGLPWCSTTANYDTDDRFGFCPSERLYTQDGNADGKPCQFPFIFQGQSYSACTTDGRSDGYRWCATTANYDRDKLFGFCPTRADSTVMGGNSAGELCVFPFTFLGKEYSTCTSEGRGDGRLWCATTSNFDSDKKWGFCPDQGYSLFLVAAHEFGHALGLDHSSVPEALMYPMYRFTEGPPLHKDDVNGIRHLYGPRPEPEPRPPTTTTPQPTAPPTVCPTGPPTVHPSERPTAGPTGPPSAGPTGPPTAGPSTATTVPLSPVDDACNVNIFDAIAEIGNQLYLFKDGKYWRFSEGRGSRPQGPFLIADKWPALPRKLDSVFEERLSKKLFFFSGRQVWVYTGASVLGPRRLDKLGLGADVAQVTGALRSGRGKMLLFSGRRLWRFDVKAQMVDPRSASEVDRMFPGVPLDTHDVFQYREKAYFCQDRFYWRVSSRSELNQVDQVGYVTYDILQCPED

SMILES: COC(=O)c1cc2c3ccccc3[nH]c2c2cn(-c3ccc(F)cc3Cl)c[n+]12.[Cl-]
- Activity [1]: Active
- Activity [2]: Active
- inhibition [3]: Active
- Activity [4]: Active
- Kb [5]: 8.91 ×10⁴ L/mol
- Kb [6]: 7.94 ×10⁴ L/mol
- inhibition [7]: Active
- Activity [8]: Active
- Activity [9]: Not Active
- Activity [10]: Active
- Activity [11]: Active
- Activity [12]: Active
- Kb [13]: 9.77 ×10⁴ L/mol
- Activity [14]: Active
- inhibition [15]: Active
- inhibition [16]: Active
- Activity [17]: Active
- Activity [18]: Active
- Activity [19]: Active
- Activity [20]: Active
- Activity [21]: Active
